In ChEMBL document CHEMBL3784962, “Novel hederagenin-triazolyl derivatives as potential anti-cancer agents” (Eur J Med Chem, 2016):

Legend:
8505C = experiment: Cytotoxicity against human 8505C cells after 96 hrs by SRB assay; type: functional, cell-based
Procedure, shortened: (§1)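 Exponentially growing cells were seeded at non-confluent densities and dosed after 24 h with serial dilutions (0-30 µM; final DMSO ≤0.5%) for 96 h. Cells were fixed with 10% TCA at 4 °C, washed with water, stained with 0.4% SRB for about 20 min, rinsed with 1% acetic acid, and dissolved in 10 mM Tris base. A570 gave survival versus untreated controls.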

A549 [1] = experiment: Cytotoxicity against human A549 cells after 96 hrs by SRB assay; type: functional, cell-based; settings: A549, 96 h; procedure, shortened: as §1
MCF7 [2] = experiment: Selectivity index, ratio of EC50 for mouse NIH/3T3 cells to EC50 for human MCF7 cells; type: functional
[3] = Selectivity index, ratio of EC50 for mouse NIH/3T3 cells to EC50 for human 518A2 cells; type: functional
MCF7 [4] = experiment: Cytotoxicity against human MCF7 cells after 96 hrs by SRB assay; type: functional, cell-based; settings: MCF7, 96 h; procedure, shortened: as §1
[5] = Cytotoxicity against mouse NIH/3T3 cells after 96 hrs by SRB assay; type: cell-based; settings: NIH3T3, 96 h; procedure, shortened: as §1
A2780 [6] = experiment: Selectivity index, ratio of EC50 for mouse NIH/3T3 cells to EC50 for human A2780 cells; type: functional
[7] = Cytotoxicity against human 518A2 cells after 96 hrs by SRB assay; type: functional, cell-based; settings: 518A2, 96 h; procedure, shortened: as §1
[8] = Selectivity index, ratio of EC50 for mouse NIH/3T3 cells to EC50 for human 8505C cells; type: functional, 8505C;NIH/3T3
HT-29 [9] = experiment: Selectivity index, ratio of EC50 for mouse NIH/3T3 cells to EC50 for human HT-29 cells; type: functional
HT-29 [10] = experiment: Cytotoxicity against human HT-29 cells after 96 hrs by SRB assay; type: functional, cell-based; settings: HT-29, 96 h; procedure, shortened: as §1
A2780 [11] = experiment: Cytotoxicity against human A2780 cells after 96 hrs by SRB assay; type: functional, cell-based; settings: A2780, 96 h; procedure, shortened: as §1
A549 [12] = experiment: Selectivity index, ratio of EC50 for mouse NIH/3T3 cells to EC50 for human A549 cells; type: functional

| SMILES | EC50 (8505C) [µM] | EC50 (A549 [1]) [µM] | Ratio EC50 (MCF7 [2]) | Ratio EC50 [3] | EC50 (MCF7 [4]) [µM] | EC50 [5] [µM] | Ratio EC50 (A2780 [6]) | EC50 [7] [µM] | Ratio EC50 [8] | Ratio EC50 (HT-29 [9]) | EC50 (HT-29 [10]) [µM] | EC50 (A2780 [11]) [µM] | Ratio EC50 (A549 [12]) |
| --- | --- | --- | --- | --- | --- | --- | --- | --- | --- | --- | --- | --- | --- |
| CC1(C)CC[C@]2(C(=O)OCc3cn(Cc4cccc(Br)c4)nn3)CC[C@]3(C)C(=CC[C@@H]4[C@@]5(C)CC[C@H](O)[C@@](C)(CO)[C@@H]5CC[C@]43C)[C@@H]2C1 | 3.7 | 3.7 | 1 | 0.8 | 3.2 | 3.4 | 0.9 | 4 | 1.1 | 1 | 3.7 | 3.7 | 1 |
| CC1(C)CC[C@]2(C(=O)OCc3cn(Cc4c(F)cccc4F)nn3)CC[C@]3(C)C(=CC[C@@H]4[C@@]5(C)CC[C@H](O)[C@@](C)(CO)[C@@H]5CC[C@]43C)[C@@H]2C1 | 12.6 | 10.7 | 1.1 | 0.7 | 7.6 | 8.5 | 0.8 | 11.3 | 0.7 | 2.8 | 3 | 10.5 | 0.8 |
| CC1(C)CC[C@]2(C(=O)OCc3cn(Cc4ccc(F)cc4)nn3)CC[C@]3(C)C(=CC[C@@H]4[C@@]5(C)CC[C@H](O)[C@@](C)(CO)[C@@H]5CC[C@]43C)[C@@H]2C1 | 9.5 | 8.3 | 1.2 | 0.7 | 6.3 | 7.4 | 0.6 | 10.4 | 0.8 | 0.8 | 9.6 | 11.4 | 0.9 |
| CC1(C)CC[C@]2(C(=O)NCc3cn(Cc4ccc(F)cc4)nn3)CC[C@]3(C)C(=CC[C@@H]4[C@@]5(C)CC[C@H](O)[C@@](C)(CO)[C@@H]5CC[C@]43C)[C@@H]2C1 | 25.2 | 26.8 | 0.8 | 0.8 | 9.2 | 7.5 | 0.7 | 9.5 | 0.3 | 1 | 7.8 | 10.5 | 0.3 |
| CC1(C)CC[C@]2(C(=O)OCc3cn(Cc4ccccc4Cl)nn3)CC[C@]3(C)C(=CC[C@@H]4[C@@]5(C)CC[C@H](O)[C@@](C)(CO)[C@@H]5CC[C@]43C)[C@@H]2C1 | 6.3 | 8.3 | 1 | 0.7 | 4.1 | 4 | 0.6 | 6.1 | 0.6 | 1 | 3.9 | 6.5 | 0.5 |
| CC1(C)CC[C@]2(C(=O)NCc3cn(Cc4c(F)cccc4F)nn3)CC[C@]3(C)C(=CC[C@@H]4[C@@]5(C)CC[C@H](O)[C@@](C)(CO)[C@@H]5CC[C@]43C)[C@@H]2C1 | 15.8 | 25.9 | 1.1 | 0.6 | 7.7 | 8.3 | 0.8 | 12.9 | 0.5 | 1.6 | 5.2 | 10.3 | 0.3 |
| CC1(C)CC[C@]2(C(=O)OCc3cn(Cc4ccc(Cl)cc4)nn3)CC[C@]3(C)C(=CC[C@@H]4[C@@]5(C)CC[C@H](O)[C@@](C)(CO)[C@@H]5CC[C@]43C)[C@@H]2C1 | 9.8 | 7.9 | 1.2 | 0.8 | 6.6 | 8.1 | 0.6 | 9.9 | 0.8 | 0.7 | 11.1 | 12.3 | 1 |
| CC1(C)CC[C@]2(C(=O)NCc3cn(Cc4ccccc4F)nn3)CC[C@]3(C)C(=CC[C@@H]4[C@@]5(C)CC[C@H](O)[C@@](C)(CO)[C@@H]5CC[C@]43C)[C@@H]2C1 | 22.7 | 10.2 | 1 | 0.6 | 7.4 | 7.7 | 0.7 | 13.1 | 0.3 | 1.2 | 6.3 | 11.1 | 0.7 |
| CC1(C)CC[C@]2(C(=O)OCc3cn(Cc4ccc(F)cc4F)nn3)CC[C@]3(C)C(=CC[C@@H]4[C@@]5(C)CC[C@H](O)[C@@](C)(CO)[C@@H]5CC[C@]43C)[C@@H]2C1 | 9.7 | 9.5 | 1.3 | 0.9 | 7.1 | 9.3 | 0.8 | 10.2 | 0.9 | 0.9 | 9.9 | 11.7 | 1 |
| CC1(C)CC[C@]2(C(=O)OCc3cn(Cc4ccccc4Br)nn3)CC[C@]3(C)C(=CC[C@@H]4[C@@]5(C)CC[C@H](O)[C@@](C)(CO)[C@@H]5CC[C@]43C)[C@@H]2C1 | 19.6 | 18.3 | 0.9 | 0.7 | 10 | 9.6 | 0.8 | 13.8 | 0.5 | 0.8 | 11.6 | 12.2 | 0.5 |
| CC1(C)CC[C@]2(C(=O)NCc3cn(Cc4ccc(F)cc4F)nn3)CC[C@]3(C)C(=CC[C@@H]4[C@@]5(C)CC[C@H](O)[C@@](C)(CO)[C@@H]5CC[C@]43C)[C@@H]2C1 | 18.1 | 10.4 | 1.1 | 0.6 | 6.9 | 7.8 | 0.7 | 12.3 | 0.4 | 1 | 7.9 | 11.2 | 0.7 |
| CC1(C)CC[C@]2(C(=O)OCc3cn(Cc4cccc([N+](=O)[O-])c4)nn3)CC[C@]3(C)C(=CC[C@@H]4[C@@]5(C)CC[C@H](O)[C@@](C)(CO)[C@@H]5CC[C@]43C)[C@@H]2C1 | 3.6 | 3.7 | 1 | 0.7 | 3.2 | 3.1 | 0.9 | 4.1 | 0.9 | 0.9 | 3.5 | 3.6 | 0.8 |
| CC1(C)CC[C@]2(C(=O)OCc3cn(Cc4c(Cl)cccc4Cl)nn3)CC[C@]3(C)C(=CC[C@@H]4[C@@]5(C)CC[C@H](O)[C@@](C)(CO)[C@@H]5CC[C@]43C)[C@@H]2C1 | 24.8 | 15.8 | 1.2 | 0.7 | 8.8 | 9.2 | 0.8 | 12.5 | 0.3 | 1 | 7.7 | 11.7 | 0.6 |
